Screens: PubChem, several laboratories
The list is not random: actives were taken first. Their share in the collection is about 6.7%.
CHOP inhibitor – CHOP inhibition in unfolded protein response. inhibition, % at 10 µM. AID 2732. CHO-K1 CHOP-promoter luciferase, tunicamycin-induced, 15-18 h. 220,000 compounds, 3.8% hits;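 active = compounds that reduced the stress-induced luciferase reporter signal by more than about 70% of percent inhibition, limit read from the data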
CSC inhib – blocks cancer stem cells; cancer stem cell-like cells viability, luminescence; AID 2717; 300,000 compounds, 1.1% hits; inhibition, % at 7.5 µM; in the data active = inhibition above about 75%; tested in HMLE shEcad cells
NR3A LBD binder – modulates the human NR3A ligand-binding domain; NR3A LBD differential scanning fluorimetry, Tm shift; 0% = protein alone, 100% = glycine-bound protein; AID 1259313; Tm shift relative to glycine control, % at 25 µM; 340,000 compounds, 2.5% hits;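 active = melting temperature shift of at least 10% of the positive control shift, at one fixed dose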
Beta apoptosis – beta cell apoptosis inhibition; AID 435005; INS-1E cytokine-induced death, ATP luminescence, 48 h; percent of positive-control rescue, neutral wells zero; protection from apoptosis, % (concentration not given with the values); 300,000 compounds, 0.8% hits;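 active = Every replicate reaches about 75%, or at least half do and their mean reaches it too, limit read from the data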;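 note: higher means more ATP so stronger rescue from cytokine killing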
PREPL inh – inhibitors of human prolyl oligopeptidase-like enzyme PREPL. inhibition, % at 5.96 µM. Q4J6C6. recombinant PREPL, fluorescence polarization activity-based probe. 320,000 compounds, 0.68% hits. AID 2751; in the data active = inhibition above about 43%
Target sequence (Q4J6C6 whole entry, looked up): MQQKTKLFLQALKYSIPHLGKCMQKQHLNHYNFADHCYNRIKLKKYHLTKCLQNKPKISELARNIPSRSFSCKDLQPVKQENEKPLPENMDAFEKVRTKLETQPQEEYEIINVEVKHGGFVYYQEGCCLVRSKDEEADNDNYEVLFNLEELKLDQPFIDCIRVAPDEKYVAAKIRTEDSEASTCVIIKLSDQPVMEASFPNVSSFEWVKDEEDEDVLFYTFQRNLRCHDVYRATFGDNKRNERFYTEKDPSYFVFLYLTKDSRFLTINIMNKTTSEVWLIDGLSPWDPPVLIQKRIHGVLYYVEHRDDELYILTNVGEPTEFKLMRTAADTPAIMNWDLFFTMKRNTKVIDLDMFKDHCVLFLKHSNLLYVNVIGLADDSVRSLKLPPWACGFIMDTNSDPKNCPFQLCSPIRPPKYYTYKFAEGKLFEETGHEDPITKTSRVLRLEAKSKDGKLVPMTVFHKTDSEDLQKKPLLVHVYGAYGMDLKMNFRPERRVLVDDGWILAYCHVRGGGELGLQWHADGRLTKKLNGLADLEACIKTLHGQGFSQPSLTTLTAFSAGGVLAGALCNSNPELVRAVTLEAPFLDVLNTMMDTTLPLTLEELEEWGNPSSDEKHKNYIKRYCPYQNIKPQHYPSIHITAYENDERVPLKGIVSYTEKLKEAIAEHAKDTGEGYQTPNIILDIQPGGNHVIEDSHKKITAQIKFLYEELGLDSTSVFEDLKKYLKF
T cruzi repl – T. cruzi replication inhibition; 300,000 compounds, 1.4% hits; AID 1885; T. cruzi beta-gal in NIH3T3, luminescence, 90 h; inhibition, % (no concentration beside the values);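 active = mean inhibition across valid replicates above about 55%, limit read from the data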;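 note: signal also drops with host cell toxicity which is not excluded here; higher percent means less beta-gal luminescence so fewer parasites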
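Assay system: NIH/3T3 host cells with β-galactosidase reporter T. cruzi; input: 5,000 host fibroblasts per well; compound: single 50 nL compound addition per well in DMSO; timing: ≥90 h infection period, 3 h prior cell attachment; measured by: GalScreen β-gal luminescence, detergent lysis, 60 min; evaluation: percent inhibition of parasite-derived β-gal signal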
CHOP confirm – confirmation of CHOP induction inhibitors | 2,100 compounds, 45% hits | AID 504437 | shares compounds with CHOP inhibitor | CHO-CHOP promoter luciferase reporter, tunicamycin-induced, luminescence | inhibition, % at 10 µM;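 active = mean of three repeat readings of reporter signal inhibition above a set limit, cut at about 70% in these data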
Numbers stand for hits; . = inactive; / = not tested or not shown.

SMILES	CHOP inhibitor	CSC inhib	NR3A LBD binder	Beta apoptosis	PREPL inh	T cruzi repl	CHOP confirm
CCn1c(C)nc2cc(-c3nnc(-c4c(-c5ccccc5)noc4C)o3)ccc21	102	.	.	113	.	.	85
O=C(Cn1c(C(F)(F)F)nc2ccccc21)N=Nc1c(O)[nH]c2ccc(Br)cc12	106	.	10	.	.	.	116
O=C(NC(c1ccccc1)c1cc(Cl)c2cccnc2c1O)c1cccnc1 (centres undefined)	104.5	102.4	/	80.7	.	58.1	103.5
C=CCn1c(=O)c(C(=O)Nc2ccccc2O)c(O)c2ccccc21	104	.	.	.	.	.	.
O=C(CN(C1CCCCC1)S(=O)(=O)c1ccccc1)N1CCCC1	.	/	.	.	.	.	/
O=[N+]([O-])c1c(NCCCO)cc(Sc2nc3ccccc3s2)c2nonc12	109.4	.	.	.	.	.	71.4
O=C1c2ccccc2C(=O)N1OS(=O)(=O)c1ccccc1	108	.	/	.	.	.	.
Cc1nc(SCc2nc3ccc([N+](=O)[O-])cc3[nH]2)c2oc3ccccc3c2n1	/	/	.	.	.	/	/
CCOC(=O)N1CCN(S(=O)(=O)c2ccc(C(=O)N(CCCN(C)C)c3nc4c(C)c(C)ccc4s3)cc2)CC1	/	.	.	/	.	.	/
CCOC(=O)c1sc(NC(=O)c2cccc(S(=O)(=O)N3CCN(C)CC3)c2)cc1C	.	.	.	.	.	.	/
CC(C)c1nnc(NC(=O)CCS(=O)(=O)c2nc(-c3cccs3)cc(C(F)(F)F)n2)s1	108	.	.	.	.	.	.
CCOC(=O)c1c(N)sc(C(O)(C(F)(F)F)C(F)(F)F)c1-c1ccc(Cl)cc1	98	.	.	.	.	.	121
Cc1ccc(C)c(S(=O)(=O)ON2C(=O)c3ccccc3C2=O)c1	106	.	.	.	.	.	106
Cc1ccc(-c2nn(-c3ccccc3)cc2C2CC(c3cccs3)=NN2C(=O)CCC(=O)O)cc1 (centres undefined)	.	.	.	.	.	.	/
Cc1nn(-c2ccc(F)cc2)c(Cl)c1/C=N/NC(=O)c1ccc(O)cc1	.	.	.	.	.	.	/
O=C(Nc1ccccc1-c1nc2ccccc2[nH]1)c1sc2ccccc2c1Cl	97	.	/	.	.	60	106
O=C1NC[C@@H](Cc2cccc3ccccc23)N(CCc2cc(C(F)(F)F)cc(C(F)(F)F)c2)C1=O	97	.	.	.	.	.	133
CCCCc1ccc(NC(=O)CSc2nc(=O)n(CCCN3CCOCC3)c3c2CCC3)cc1	/	.	.	/	.	.	/
CCC1C(c2ccccc2)N(C)C(c2ccccc2)CC1(O)c1ccccc1 (centres undefined)	99	.	.	.	.	60	.
CCNC(=S)NNC(=O)c1cc(Br)cs1	.	.	.	.	.	.	/
O=C(Nc1ccccc1O)c1c(O)c2c([nH]c1=O)CCCC2	103.2	/	13.9	.	.	.	126.0
COC(=O)c1cc2sc(Cl)cc2n1CC(=O)Nc1cccc(SC)c1	99	.	15	.	.	.	.
CC(C)=CCc1c(O)c(CC=C(C)C)c2c(c1O)C(=O)CC(c1ccc(O)cc1)O2 (centres undefined)	101	.	15	.	.	.	73
Cc1ccc(Nc2nc(N)nc(CN3CCN(c4ccccc4)CC3)n2)cc1Cl	103	.	.	.	.	.	75
CCN(CC)S(=O)(=O)c1ccc(N2CCCC2)c(NC(=O)c2ccc(N3CCCC3=O)cc2)c1	/	.	.	.	.	.	/
SMILES	CHOP inhibitor	CSC inhib	NR3A LBD binder	Beta apoptosis	PREPL inh	T cruzi repl	CHOP confirm
Cc1ccc(-c2csc(NC(=O)CSc3nnc4c(n3)[nH]c3ccccc34)n2)cc1	101	.	21	.	.	/	.
CN(C(=O)COC(=O)c1ccc2c(c1)OCCO2)C1CCCCC1	/	/	.	/	/	/	/
C/C(=N\NC(=O)c1ccccc1F)c1ccc2c(c1)Nc1ccccc1S2	.	.	.	/	.	.	/
O=C(NC1CCCCC1)C(c1ccc(F)cc1)N(Cc1ccccc1)C(=O)CN1C(=O)c2ccccc2S1(=O)=O (centres undefined)	109	.	.	.	.	.	80
Cc1cc(-c2[nH]nc3c2C(c2ccc(Cl)cc2)C(C#N)=C(N)O3)c(C)s1 (centres undefined)	103	.	.	.	.	.	104
Cc1cc(N/N=C/c2ccccc2F)nc(NCc2ccccc2)n1	.	.	.	.	.	.	/
CCN(C[C@H]1N[C@@](C)(C(=O)OC)[C@H]2C(=O)N(C)C(=O)[C@@H]12)C(=O)COc1ccccc1	/	.	.	.	.	/	/
COc1ccc(C(=O)NCC(C)(C)CNC(=O)c2ccc(OC)cc2)cc1	/	.	.	.	.	.	/
Cc1ccc(C(=O)Oc2ccccc2N2C(=O)C3C4CCC(C4)C3C2=O)cc1 (centres undefined)	.	.	.	.	.	.	/
Cc1ccc(C(=O)Nc2ccc(S(=O)(=O)N3CCOCC3)cc2)cc1	.	.	.	.	.	.	/
CCOc1ccc(/C=C2\SC(=O)N(c3ccc(O)cc3)C2=O)cc1OC	105	.	.	.	.	.	.
O=C(NCc1nc(-c2ccc(C(F)(F)F)cc2)no1)Nc1cc(Cl)cc(Cl)c1	102	134	33	110	.	60	109
COc1cc2[nH]c3c(Cl)ncnc3c2cc1OC	.	.	.	.	.	.	/
COc1ccc(NS(=O)(=O)c2ccc3oc4ccccc4c3c2)cn1	97	.	.	.	.	.	.
Cc1ccc(-c2csc(N3CCC(C(N)=O)CC3)n2)cc1	/	.	.	.	.	/	/
Cc1cc(C)c(C)c(OCc2nc(-c3cccnc3)no2)c1	97	.	.	.	.	.	.
O=C1C=C(c2ccccc2)C(=O)N1Nc1ccccc1	107	.	.	/	.	.	.
Cc1cc(C)n(-c2nc(N(c3ccccc3)c3ccccc3)nc(-n3nc(C)cc3C)n2)n1	109	.	34	/	.	.	140
COc1ccc(-c2cnc(OC(C)(C)C)nc2OC(C)(C)C)cc1OC	106	.	.	.	.	.	89
CC(C)(C)C(=O)Nc1ccc(-c2nc3ccccc3c(=O)o2)cc1	105	.	.	.	.	.	90
COC(=O)/C=C/S(=O)(=O)c1ccc(NC(C)=O)cc1	/	.	.	.	.	.	.
COc1ccccc1CC(O)CC1c2c(cc3c(c2OC)OCO3)CCN1C (centres undefined)	/	/	.	/	/	/	/
Cn1nnnc1SCC(=O)Nc1cc(S(=O)(=O)N2CCCCC2)ccc1Cl	/	.	.	.	.	/	/
COc1ccc(NC(=O)c2cc3c(=O)n(C)c4ccccc4c3n2C)cc1Cl	101	.	.	.	.	.	.
COc1ccc(C2=CC(=O)N(Nc3ccccc3)C2=O)cc1	101	.	.	.	.	.	.
CCC(C)(C)C1CCC2(CC1)NC(=O)N(CC(=O)NCCc1ccc(OC)c(OC)c1)C2=O (centres undefined)	/	/	.	.	.	/	/
